Assay results collected from several papers.
Protocols differ between the studies behind these lines.
CES2: Cocaine esterase (CES2, Homo sapiens, UniProt O00748)
SLC6A2: Sodium-dependent noradrenaline transporter (SLC6A2, Homo sapiens, UniProt P23975)
Oprk1: Kappa-type opioid receptor (Oprk1, Mus musculus, UniProt P33534)
FPR1: fMet-Leu-Phe receptor (FPR1, Homo sapiens, UniProt P21462)
WD repeat-containing protein 91: WD repeat-containing protein 91 (Homo sapiens, UniProt A4D1P6)

COc1cc2c(cc1OC)C(=O)/C(=C/C1CCCCC1)C2 — IC50 (CES2; enzyme activity, inhibitor, fluorescence; with preincubation): 2.42 µM
CCOC(=O)[C@@]12C[C@@H]1[C@@H](n1ccc3c(NCCCCCc4ccccc4)nc(C#Cc4ccccc4)nc31)[C@H](O)[C@@H]2O — Ki (SLC6A2; ligand displacement, radioligand): 0.47 µM
COc1cc2c(cc1OC)C(=O)/C(=C/c1ccc3ccccc3c1)C2 — IC50 (CES2; enzyme activity, inhibitor, fluorescence; with preincubation): 10.4 µM
CC(C)[C@@H](CN1CCc2ccccc2C1)NC(=O)c1cccc(-c2ccc(F)cc2)c1 — Ki (Oprk1; ligand displacement, radioligand): 13 µM
OC[C@@]12C[C@@H]1[C@@H](n1cnc3c(NCCCCCCc4ccccc4)nc(I)nc31)[C@H](O)[C@@H]2O — Ki (SLC6A2; ligand displacement, radioligand): 1.4 µM
O=C(CCNC(=O)CNC(=O)CC(c1ccccc1)(c1ccccc1)c1ccccc1)NC[C@H]1CCCN(Cc2ccc(F)cc2)C1 — IC50 (Muscarinic acetylcholine receptor M5 (CHRM5, Homo sapiens, UniProt P08912); ligand displacement, radioligand; cell membranes): 19.4 µM
O=c1c(O[C@@H]2O[C@H](CO)[C@H](O)[C@H](O)[C@H]2O)c(-c2ccc(O)c(O)c2)oc2cc(O)cc(O)c12 — Kd (srtA (Staphylococcus aureus, UniProt Q2FV99); binding, SPR): 19.5 µM
OC[C@@]12C[C@@H]1[C@@H](n1cnc3c(N[C@@H](C4CCC4)C4CC4)nc(C#Cc4ccc(Cl)s4)nc31)[C@H](O)[C@@H]2O — Ki (SLC6A2; ligand displacement, radioligand): 1.8 µM
N#Cc1ccc(C[C@H](Nc2nnc(-c3cccc(Br)c3)o2)C(=O)N2CCc3ccccc32)cc1 — EC50 (FPR1; calcium signal, agonist): 27 µM
CNC(=O)[C@@]12C[C@@H]1[C@@H](n1cnc3c(Nc4ccccc4)nc(C#Cc4ccc(Cl)s4)nc31)[C@H](O)[C@@H]2O — Ki (SLC6A2; ligand displacement, radioligand): 2.5 µM
Cc1cccc(-c2nnc(N[C@@H](Cc3ccc(C#N)cc3)C(=O)N3CCc4ccccc43)o2)c1 — EC50 (FPR1; calcium signal, agonist): 19.4 µM
CCn1c(=O)[nH]c2cc(C(=O)NC(c3ccc(F)cc3)c3cnn(C)c3)ccc2c1=O (centres unmarked) — Kd (WD repeat-containing protein 91; binding, SPR): 3 µM
CC(C)[C@@H](CN1CCc2ccccc2C1)NC(=O)c1c(Cl)cncc1Cl — Ki (Oprk1; ligand displacement, radioligand): 39.7 µM
N#Cc1ccc(C[C@H](Nc2nnc(-c3cccc(F)c3)o2)C(=O)N2CCc3ccccc32)cc1 — EC50 (FPR1; calcium signal, agonist): 30.2 µM
CC(C)[C@H](CN1CCc2ccccc2C1)NC(=O)c1ccc([N+](=O)[O-])s1 — Ki (Oprk1; ligand displacement, radioligand): 9.3 µM
COc1cc2c(cc1OC)C(=O)/C(=C/c1ccc(C)c(C)c1)C2 — IC50 (CES2; enzyme activity, inhibitor, fluorescence; with preincubation): > 100 µM
CNc1nc(C#Cc2ccc(Cl)s2)nc2c1ncn2[C@H]1[C@H](O)[C@H](O)[C@]2(C(=O)OC)C[C@H]12 — EC50 (SLC6A2; ligand displacement, radioligand): 0.75 µM
CNc1nc(N[C@@H]2CCc3c(C#N)cccc32)cc(-c2cccc(N3CCCC3)c2)n1 — Kd (WD repeat-containing protein 91; binding, SPR): 1 µM
COc1cc2c(cc1OC)C(=O)/C(=C/C1CCCC1)C2 — IC50 (CES2; enzyme activity, inhibitor, fluorescence; with preincubation): 6.31 µM
CCOC(=O)[C@@]12C[C@@H]1[C@@H](n1cnc3c(Nc4ccccc4)nc(C#Cc4ccc(Cl)s4)nc31)[C@H](O)[C@@H]2O — Ki (SLC6A2; ligand displacement, radioligand): 2.3 µM
CCc1ccccc1/C=C1\Cc2cc(OC)c(OC)cc2C1=O — IC50 (CES2; enzyme activity, inhibitor, fluorescence; with preincubation): 1.48 µM
CC(C)[C@@H](CN1CCc2ccccc2C1)NC(=O)c1ccc(F)cc1 — Ki (Oprk1; ligand displacement, radioligand): 36.2 µM
CCOC(=O)[C@@]12C[C@@H]1[C@@H](n1cnc3c(NCCCCCc4ccccc4)nc(C#Cc4ccc(Cl)s4)nc31)[C@H](O)[C@@H]2O — Ki (SLC6A2; ligand displacement, radioligand): 0.82 µM
COc1cc2c(cc1OC)C(=O)/C(=C/c1ccc(C)cc1Cl)C2 — IC50 (CES2; enzyme activity, inhibitor, fluorescence; with preincubation): > 100 µM
CC(=O)N[C@@H](C)c1cc(Cl)ccc1C1CCN(C(=O)[C@@H]2CN(C(C)(C)C)C[C@H]2c2ccc(F)cc2F)CC1 — EC50 (Melanocortin receptor 4 (MC4R, Homo sapiens, UniProt P32245); cAMP, agonist): 0.0078 µM
COc1ccc(/C=C2\Cc3cc(OC)c(OC)cc3C2=O)cc1OC — IC50 (CES2; enzyme activity, inhibitor, fluorescence; with preincubation): > 100 µM
O=c1cc(-c2ccc(O)cc2)oc2cc(O)cc(O)c12 — Kd (NACHT, LRR and PYD domains-containing protein 3 (NLRP3, Homo sapiens, UniProt Q96P20); binding, SPR): 18.7 µM
O=C1NC(=O)C(c2ccccc2)(c2ccccc2)N1 — IC50 (CES2; enzyme activity, inhibitor, fluorescence; with preincubation): > 100 µM
CCOC(=O)[C@@]12C[C@@H]1[C@@H](n1cnc3c(NCCCCCCc4ccccc4)nc(C#Cc4ccc(Cl)s4)nc31)[C@H](O)[C@@H]2O — Ki (SLC6A2; ligand displacement, radioligand): 5.4 µM
